# How the values were obtained:
# [1] = target: Adenosine receptor A2a (Rattus norvegicus) (UniProt P30543); test: Displacement of specific [3H]-CGS- 21680 binding at adenosine A2A receptor in rat striatal membranes.; assay type: cell membranes; set-up: concentration or dose not given beside the values; conditions: Membrane; concentration not given here
# [2] = target: T1, Adenosine receptor A1 (Rattus norvegicus) (UniProt P25099); test: Displacement of specific [3H](R)-PIA binding at Adenosine A1 receptor from rat brain membranes at the concentration of 10e-4 M; assay type: cell membranes; conditions: Membrane
# T1 sequence (whole entry): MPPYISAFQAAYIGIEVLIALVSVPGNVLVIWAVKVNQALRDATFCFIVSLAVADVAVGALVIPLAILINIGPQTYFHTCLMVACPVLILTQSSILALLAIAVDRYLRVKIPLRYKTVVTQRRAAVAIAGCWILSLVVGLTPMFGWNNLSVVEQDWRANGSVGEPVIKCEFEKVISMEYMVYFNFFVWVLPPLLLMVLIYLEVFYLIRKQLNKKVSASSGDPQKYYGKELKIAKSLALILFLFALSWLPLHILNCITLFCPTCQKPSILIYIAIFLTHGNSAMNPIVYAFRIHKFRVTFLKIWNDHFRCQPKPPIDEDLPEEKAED
# Procedure, shortened: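 [3H](R)-PIA binding to rat cerebral cortex membranes with adenosine deaminase (3 units/mL) present in preparation, 30 min 30 °C preincubation and incubation. Result given as % of specific binding displaced at 10^-4 M.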
# [3] = target: T1, Adenosine receptor A1 (Rattus norvegicus); test: Displacement of specific [3H](R)-PIA binding at Adenosine A1 receptor from rat brain membranes; assay type: cell membranes; set-up: concentration or dose not given beside the values; conditions: Membrane; concentration not given here
# [4] = target: Adenosine receptor A2a (Rattus norvegicus) (UniProt P30543); test: Displacement of specific [3H]-CGS- 21680 binding at Adenosine A2A receptor in rat striatal membranes at the concentration of 10e-4 M; assay type: cell membranes; conditions: Membrane
# Procedure, shortened: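 [3H]CGS 21680 binding to rat striatal membranes, with adenosine deaminase (3 units/mL) during preparation, 30 min 30 °C preincubation and incubation. Reported as % of specific binding displaced at 10^-4 M.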
# Adenosine receptor A3 = target: T2, Adenosine receptor A3 (Homo sapiens, UniProt P0DMS8); test: Displacement of specific [125I]AB-MECA binding at human adenosine A3 receptor.
# T2 sequence (P0DMS8 whole entry): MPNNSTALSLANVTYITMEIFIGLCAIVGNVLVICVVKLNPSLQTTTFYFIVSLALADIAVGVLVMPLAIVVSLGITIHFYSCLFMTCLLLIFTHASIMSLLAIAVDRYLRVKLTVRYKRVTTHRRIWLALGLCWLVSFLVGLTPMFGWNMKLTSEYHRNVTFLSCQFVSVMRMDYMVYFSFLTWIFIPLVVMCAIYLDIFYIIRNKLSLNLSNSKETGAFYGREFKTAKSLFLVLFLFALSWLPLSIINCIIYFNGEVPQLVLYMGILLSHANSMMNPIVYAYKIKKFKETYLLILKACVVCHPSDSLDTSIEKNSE
# Homo sapiens = species on record: Homo sapiens; test: Selectivity ratio measured as the Ki value of rat A1 receptor to that of hA3 receptor.
# Adenosine receptor A2a = Adenosine receptor A2a (Rattus norvegicus, UniProt P30543); test: Displacement of specific [3H]-CGS- 21680 binding at Adenosine A2A receptor in rat striatal membranes.; assay type: cell membranes, Membrane
# Sequence of Adenosine receptor A2a (P30543 whole entry): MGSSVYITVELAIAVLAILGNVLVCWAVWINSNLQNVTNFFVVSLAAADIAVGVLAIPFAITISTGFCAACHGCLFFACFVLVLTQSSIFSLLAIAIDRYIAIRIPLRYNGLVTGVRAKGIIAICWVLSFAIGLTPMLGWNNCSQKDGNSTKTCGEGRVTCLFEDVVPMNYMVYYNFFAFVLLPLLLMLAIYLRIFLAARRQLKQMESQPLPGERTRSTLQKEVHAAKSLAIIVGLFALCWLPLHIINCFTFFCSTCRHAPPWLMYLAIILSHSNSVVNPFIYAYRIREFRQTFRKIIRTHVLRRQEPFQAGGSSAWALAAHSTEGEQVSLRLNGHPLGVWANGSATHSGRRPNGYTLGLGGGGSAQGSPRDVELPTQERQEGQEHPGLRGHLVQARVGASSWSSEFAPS
# Adenosine receptor A1 = target: T3, Adenosine receptor A1 (Rattus norvegicus, UniProt P25099); test: Displacement of specific [3H](R)-PIA binding at adenosine A1 receptor from rat brain membranes.; assay type: cell membranes, Membrane
# T3 sequence (P25099 whole entry): T1 sequence (whole entry)
# [5] = target: T4, Adenosine receptor A3 (Homo sapiens) (UniProt P0DMS8); test: Displacement of [125I]AB-MECA binding at human Adenosine A3 receptor at 10e-7 M
# T4 sequence (whole entry): T2 sequence (P0DMS8 whole entry)
# Procedure, shortened: (§1)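 Nonspecific binding defined with 100 µM (R)-PIA. Compounds dissolved in DMSO, ≤2% in assay. Stopped by rapid filtration over GF/B filters with three buffer rinses; result given as % specific binding displaced at the stated concentration.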
# [6] = target: T4, Adenosine receptor A3 (Homo sapiens); test: Displacement of [125I]AB-MECA binding at human Adenosine A3 receptor at 10e-5 M; procedure, shortened: as §1
# Sequence of Adenosine receptor A2a (Rattus norvegicus) (P30543 whole entry): as above
structure (smiles),measurement,setting,value
CCOC(=O)C1=C(C)N=C(C)/C(=C(/O)OCC)C1c1cccs1 (centres undefined),inhibition,[1],25%
CCOC(=O)C1=C(c2ccccc2)N=C(C)/C(=C(/O)OC(C)(C)C)C1C#Cc1ccccc1 (centres undefined),inhibition,[1],20%
CCO/C(O)=C1\C(C)=NC(c2ccccc2)=C(C(=O)OCc2cc(C(F)(F)F)cc(C(F)(F)F)c2)C1C#Cc1ccccc1 (centres undefined),inhibition,[1],29%
same,Displacement,[2],< 10%
CCOC(=O)C1=C(c2ccccc2)N=C(C)/C(=C(/O)OCC)C1C#Cc1cccc(C)c1 (centres undefined),inhibition,[3],41%
same,Displacement,[4],< 10%
COC(=O)C1=C2C=CN(C)C=C2c2nc(-c3ccccc3)nn2C1,Ki,Adenosine receptor A3,0.013 µM
CCCO/C(O)=C1\C(C)=NC(c2ccccc2)=C(C(=O)OCc2ccccc2)C1C#Cc1ccccc1 (centres undefined),inhibition,[3],21%
same,inhibition,[1],16%
CCOC(=O)C1=C(C)NC(C)=C(C(=O)OC)C1C#Cc1ccccc1 (centres undefined),Selectivity ratio,Homo sapiens,5.7
CCO/C(O)=C1\C(C)=NC(c2ccccc2)=C(C(=O)OCCCc2ccccc2)C1C#Cc1ccccc1 (centres undefined),Displacement,[4],< 10%
same,Displacement,[2],< 10%
CCOCN1C(C)=C(C(=O)OCC)C(C#Cc2ccccc2)C(C(=O)OCC[Si](C)(C)C)=C1c1ccccc1 (centres undefined),inhibition,[3],13%
same,inhibition,[1],19%
CCOC(=O)C1=C(c2ccccc2)NC(C)=C(C(C)=O)C1C#Cc1ccccc1 (centres undefined),inhibition,[1],17%
CCOC(=O)C1=C(c2ccccc2)N=C(C)/C(=C(/O)OCC)C1c1cc2ccccc2o1 (centres undefined),Displacement,[4],< 10%
CCO/C(O)=C1\C(C)=NC(c2ccccc2)=C(C(=O)OCc2cccc(I)c2)C1C#Cc1ccccc1 (centres undefined),inhibition,[3],14%
same,inhibition,[1],19%
CCOC(=O)C1=C(c2ccccc2)N=C(C)/C(=C(/O)OCC)C1C#Cc1ccc([N+](=O)[O-])cc1 (centres undefined),inhibition,[1],24%
CCOC(=O)C1=C(c2ccccc2)N=C(C)/C(=C(/O)OCC)C1c1ccncc1 (centres undefined),Ki,Adenosine receptor A2a,44.7 µM
CCO/C(O)=C1\C(C)=NC(c2ccccc2)=C(C(=O)OCc2cccc([N+](=O)[O-])c2)C1C#Cc1ccccc1 (centres undefined),inhibition,[3],28.2%
same,Displacement,[4],< 10%
CCOC(=O)C1=C(c2ccccc2)N=C(C)/C(=C(/O)OCC)C1c1cccnc1 (centres undefined),inhibition,[1],40%
Cc1ccc(-c2oc3ccc(Cl)cc3c(=O)c2Cl)c(OC(C)C)c1,Ki,Adenosine receptor A1,100 µM
same,Ki,Adenosine receptor A2a,> 100 µM
CCO/C(O)=C1\C(C)=NC(c2ccccc2)=C(C(=O)OCc2ccccc2C)C1C#Cc1ccccc1 (centres undefined),inhibition,[3],16%
same,inhibition,[1],13%
CCOC(=O)C1=C(c2ccccc2)N=C(C)/C(=C(/O)OCC)C1/C=C/c1ccc(N)cc1 (centres undefined),inhibition,[1],26%
CCO/C(O)=C1\C(C)=NC(c2ccccc2)=C(C(=O)OCc2ccc(C(=O)OCC(Cl)(Cl)Cl)cc2)C1C#Cc1ccccc1 (centres undefined),inhibition,[3],33%
same,inhibition,[1],11%
CCO/C(O)=C1\C(C)=NC(c2ccccc2)=C(C(=O)OCC(OC)c2ccccc2)C1C#Cc1ccccc1 (centres undefined),inhibition,[1],33%
CCO/C(O)=C1\C(C)=NC(c2ccccc2)=C(C(=O)OCc2cccc(C)c2)C1C#Cc1ccccc1 (centres undefined),inhibition,[1],16%
same,Displacement,[2],< 10%
CCO/C(O)=C1\C(C)=NC(c2ccccc2)=C(C(=O)OCc2ccc(C)cc2)C1C#Cc1ccccc1 (centres undefined),inhibition,[1],17%
same,Displacement,[2],< 10%
CCO/C(O)=C1\C(C)=NC(c2ccccc2)=C(C(=O)OCCc2ccccc2)C1C#Cc1ccccc1 (centres undefined),Displacement,[4],< 10%
same,Displacement,[2],< 10%
CCOC(=O)C1=C(c2ccccc2)N=C(C)/C(=C(/O)OCC)C1c1cccs1 (centres undefined),inhibition,[1],36%
CCNC(=O)C1=C(c2ccccc2)N(COCC)C(C)=C(C(=O)OCC)C1C#Cc1ccccc1 (centres undefined),inhibition,[1],35%
CCOC(=O)C1=C(C(F)(F)F)N=C(C)/C(=C(/O)OCC)C1C#Cc1ccccc1 (centres undefined),inhibition,[1],25%
CCO/C(O)=C1\C(C)=NC(c2ccccc2)=C(C(=O)OCc2ccc([N+](=O)[O-])cc2)C1C#Cc1ccccc1 (centres undefined),inhibition,[3],29%
same,Displacement,[4],< 10%
CCO/C(O)=C1\C(C)=NC(c2ccccc2)=C(C(=O)OCc2ccc(C(=O)NCCN)cc2)C1C#Cc1ccccc1 (centres undefined),Displacement,[5],< 10%
same,inhibition,[3],68%
same,inhibition,[1],39%
CCO/C(O)=C1\C(CC)=NC(c2ccccc2)=C(C(=O)OCc2ccccc2)C1C#Cc1ccccc1 (centres undefined),inhibition,[3],25%
same,Displacement,[4],< 10%
CCO/C(O)=C1\C(C)=NC(c2ccccc2)=C(C(=O)OC(C)(C)C)C1C#Cc1ccccc1 (centres undefined),inhibition,[1],27%
CCNC(=O)C1=C(c2ccccc2)N=C(C)/C(=C(/O)OCC)C1C#Cc1ccccc1 (centres undefined),inhibition,[1],47%
CCO/C(O)=C1\C(C)=NC(c2ccccc2)=C(C(=O)OCc2ccc(C(F)(F)F)cc2)C1C#Cc1ccccc1 (centres undefined),inhibition,[3],32%
same,inhibition,[1],15%
CCO/C(O)=C1\C(C)=NC(c2ccccc2)=C(C(=O)OCc2ccccc2)C1C#Cc1ccccc1 (centres undefined),Displacement,[4],< 10%
CCO/C(O)=C1\C(C)=NC(c2ccccc2)=C(C(=O)SCC)C1C#Cc1ccccc1 (centres undefined),inhibition,[1],17%
CCO/C(O)=C1\C(C)=NC(c2ccccc2)=C(C(=O)O)C1C#Cc1ccccc1 (centres undefined),Displacement,[6],< 10%
same,inhibition,[1],16%
CCOC(=O)C1=C(c2ccccc2)N=C(C)/C(=C(/O)SCC)C1C#Cc1ccccc1 (centres undefined),Ki,Adenosine receptor A2a,5.15 µM
C=CCO/C(O)=C1\C(C)=NC(c2ccccc2)=C(C(=O)OCC)C1/C=C/c1ccc([N+](=O)[O-])cc1 (centres undefined),inhibition,[1],15%
same,Displacement,[2],< 10%
CCOCN1C(C)=C(C(=O)OCC)C(C#Cc2ccccc2)C(C(=O)O)=C1c1ccccc1 (centres undefined),Ki,Adenosine receptor A1,19.1 µM
same,Ki,Adenosine receptor A3,> 100 µM
same,inhibition,[1],36%
CCOC(=O)C1=C(c2ccccc2)N=C(C)/C(=C(/O)OCC)C1c1ccccc1 (centres undefined),Displacement,[4],< 10%
CCO/C(O)=C1\C(C)=NC(c2ccccc2)=C(C(=O)OCC[Si](C)(C)C)C1C#Cc1ccccc1 (centres undefined),inhibition,[1],18%
CCO/C(O)=C1\C(C)=NC(c2ccccc2)=C(C(=O)OCc2cc([N+](=O)[O-])cc([N+](=O)[O-])c2)C1C#Cc1ccccc1 (centres undefined),inhibition,[3],20%
same,inhibition,[1],40%
CCOC(=O)C1=C(c2ccccc2)N=C(C)/C(=C(/O)OCC)C1c1ccccn1 (centres undefined),inhibition,[1],25%
CCOC(=O)C1=C(C)N(COC)C(c2ccccc2)=C(C(=O)OCC[Si](C)(C)C)C1C#Cc1ccccc1 (centres undefined),inhibition,[1],27%
same,Displacement,[2],< 10%
CCOC(=O)C1=C(c2ccccc2)N=C(C)/C(=C(/O)OCC)C1c1ccco1 (centres undefined),inhibition,[1],45%
CCNC(=O)C1=C(C)NC(c2ccccc2)=C(C(=O)OCC)C1C#Cc1ccccc1 (centres undefined),inhibition,[1],19%
CCOC(=O)C1=C(c2ccccc2)N=C(C)/C(=C(/O)OCc2ccccc2)C1C#Cc1ccccc1 (centres undefined),inhibition,[3],24%
same,Displacement,[4],< 10%
CCOC(=O)C1=C(c2ccccc2)N=C(C)/C(=C(/O)OCC)C1C#Cc1ccccc1 (centres undefined),inhibition,[1],26%
CCOC(=O)C1=C(c2ccccc2)N=C2CCCC(O)=C2C1C#Cc1ccccc1 (centres undefined),inhibition,[1],22%

# From ChEMBL document CHEMBL1130115 (J Med Chem, 1997)
